Results published in ChEMBL document CHEMBL3046326, “Screening of dialkoxybenzenes and disubstituted cyclopentene derivatives against the cabbage looper, Trichoplusia ni, for the discovery of new feeding and oviposition deterrents” (J Agric Food Chem, 2007).

Key:
[1] = system: Trichoplusia ni; assay: Feeding deterrent activity against freshly molted third-instar larval stage of Trichoplusia ni (cabbage looper), Trichoplusia ni at 50 ug/cm'2 after 3 to 5 hr by leaf disk choice bioassay; format: functional
Outline: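 Leaf disk choice with freshly molted third instar larvae starved 4–5 h. One disk was painted on each side with 10 µL solution giving 50 µg/cm², the other with carrier solvent. Twenty-five larvae per treatment, stopped at ~50% control disk consumption (3–5 h). Deterrence = [(C − T)/(C + T)] × 100 from consumed areas; mean ± SE, Tukey's test p < 0.05.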

[2] = system: Trichoplusia ni; assay: Oviposition deterrent activity against adult female Trichoplusia ni (cabbage looper) moths introduced along with male moths into oviposition cage containing compound pretreated cabbage leaves assessed as eggs laying on the leaf disks at 0.25% after 48 hr by oviposition choice bioassay; format: functional
Outline: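 Choice test with moths from larvae reared on normal diet from neonate to pupation. Pupae were sexed and held separately until emergence. Cabbage leaves were treated with test substance at 0.25% or left as control, and eggs per leaf were counted after 48 h. ODI = [(C − T)/(C + T)] × 100 from egg numbers on control and treated leaves.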

[3] = system: Trichoplusia ni; assay: Toxicity against third-instar larval stage of Trichoplusia ni (cabbage looper) assessed as mortality at 0.25% measured after 24 hr by contact toxicity bioassay; format: functional
Outline: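 Third-instar larvae were sprayed directly with test solution at 0.25% in filter-paper-lined Petri dishes. They were then moved to dishes holding a small piece of artificial diet. Mortality was scored 24 h after spraying. The test applied only to compounds giving >50% feeding deterrence at 50 µg/cm².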

[4] = system: Trichoplusia ni; assay: Toxicity against third-instar larval stage of Trichoplusia ni (cabbage looper) assessed as mortality measured after 24 hr by contact toxicity bioassay; format: functional
Outline: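 Third-instar larvae were hand-sprayed directly with test solutions in filter-paper-lined Petri dishes, then moved to dishes holding a small piece of artificial diet. Mortality was recorded at 24 h.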

[5] = system: Trichoplusia ni; assay: Feeding deterrent activity against freshly molted third-instar larval stage of Trichoplusia ni (cabbage looper) after 3 to 5 hr by leaf disk choice bioassay; format: functional, organism-based
Outline: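 Choice test: freshly molted third instar larvae, starved 4–5 h, offered two leaf disks, one painted on each side with 10 µL test solution and one with carrier solvent only. Twenty-five larvae per treatment. Ended when ~50% of the control disk was eaten (normally 3–5 h). Consumed areas measured. DC50 derived by linear regression of at least four concentrations (3.12–25 µg/cm²).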

[6] = system: Helicoverpa zea; assay: Larvicidal activity against Helicoverpa zea (corn earworm) assessed as growth inhibition at 3 mM/kg relative to control by chronic feeding bioassay; format: functional; conditions: read-out: GI

Structure (SMILES)	Activity [1] [%]	Activity [2] [%]	mortality [3] [%]	LC50 [4] [%]	DC50 [5] [microg/cm2]	inhibition of growth at 3000 µM [6] [%]
CCOc1ccc(OCC)cc1 [1,4-DIETHOXYBENZENE]	80.8	74.7	100	0.03	25.9	
CCCOc1ccccc1OCC [1-ethoxy-2-propoxybenzene]	71	28.7	6.7		24.1	
CCCCCOc1cccc(OCC)c1 [1-ethoxy-3-pentoxybenzene]	69.8	14.3	20		26.5	
CCCOc1cccc(OCC)c1 [1-ethoxy-3-propoxybenzene]	69.8	14.3	20		26.5	
CCCCCOc1ccc(OCC)cc1 [1-ethoxy-4-pentoxybenzene]	90.7	56.6	96.8	0.03	23.4	
CCCCOc1ccccc1OCCC(C)C [1-isopentoxy-2-butoxybenzene]	66.9	29.4	10		32.5	
CCOc1ccccc1OCCC(C)C [1-isopentoxy-2-ethoxybenzene]	66.9	29.4	10		32.5	
COc1ccccc1OCCC(C)C [1-isopentoxy-2-methoxybenzene]	66.9	29.4	10		32.5	
CCCCCOc1ccccc1OCCC(C)C [1-isopentoxy-2-pentoxybenzene]	66.9	29.4	10		32.5	
CCOc1cccc(OCCC(C)C)c1 [1-isopentyloxy-3-ethoxybenzene]	82.6	35.7	20.8		19.8	
COc1cccc(OCCC(C)C)c1 [1-isopentyloxy-3-methoxybenzene]	82.6	35.7	20.8		19.8	
CCCCCOc1cccc(OCCC(C)C)c1 [1-isopentyloxy-3-pentoxybenzene]	82.6	35.7	20.8		19.8	
CCOc1ccc(OCCC(C)C)cc1 [1-isopentyloxy-4-ethoxybenzene]	100	22.9	18.8		5.8	
COc1ccc(OCCC(C)C)cc1 [1-isopentyloxy-4-methoxybenzene]	100	22.9	18.8		5.8	
CCCOc1ccc(OCCC(C)C)cc1 [1-isopentyloxy-4-propoxybenzene]	100	22.9	18.8		5.8	
CCOc1cccc(OC)c1 [1-methoxy-3-ethoxybenzene]	54.8	70.2	16.7		61.5	
CCCCCOc1cccc(OC)c1 [1-methoxy-3-pentoxybenzene]	54.8	70.2	16.7		61.5	
CCCOc1cccc(OC)c1 [1-methoxy-3-propoxybenzene]	54.8	70.2	16.7		61.5	
CCOc1ccc(OC)cc1 [1-methoxy-4-ethoxybenzene]	80.2	6	23.3	0.03	34.6	
CCCCCOc1ccc(OC)cc1 [1-methoxy-4-pentoxybenzene]	80.2	6	23.3		34.6	
CCCOc1ccc(OC)cc1 [1-methoxy-4-propoxybenzene]	53.4	6	23.3		34.6	
CCCCOc1ccccc1OCCC [1-propoxy-2-butoxybenzene]	100	31.7	13.8		19.4	
CCCCCOc1ccccc1OCCC [1-propoxy-2-pentoxybenzene]	100	31.7	13.8		19.4	
CCCCCOc1cccc(OCCC)c1 [1-propoxy-3-pentoxybenzene]	98	2.7	50		21.5	
CCCCCOc1ccc(OCCC)cc1 [1-propoxy-4-pentoxybenzene]	53.4	9.6	53.1		39.7	
CCCOc1cccc(OCCC(C)C)c1 [3-PROPOXY-1-ISOPENTOXYBENZENE]	82.6	35.7	20.8		19.8	
CCCOc1ccc(OCC)cc1 [4-ETHOXY-1-PROPOXYBENZENE]	53.4	56.6	96.8	0.03	23.4	
C=C1C(=O)O[C@@H]2[C@H]1CC[C@H](C)[C@]1(O)C=CC(=O)[C@@]21C [PARTHENIN]						59
